Records with an inconclusive call do not appear.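 The calls were made as follows, unless noted: active = viability increase at or above a cutoff of the median across tested compounds plus 3 SD (cut at about 8.5% in these data, passing the limit was not always enough); inconclusive = some gains above the cutoff, reason not given; inactive = the rest.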
What was measured:
[1] = S. cerevisiae growth inhibition in permissive medium (OD615), pilot counter-assay for S. cerevisiae lifespan shortening project, permissive growth control (AID 705;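 active = growth inhibition above 25% in both replicates, a cutoff set 3 SD above the mean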); settings: OD615, 24 h, at 10 µM, hits give high values
Procedure, shortened: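 Timing: 24 h exposure, 30 °C / Material: Saccharomyces cerevisiae strain carrying genetically modified DeaD replicative-lifespan system / Signal: OD at 615 nm / Compound: 10 µM single dose, 0.25% DMSO / Medium: SC raffinose/galactose permissive medium / Evaluation: reduction in yeast growth (OD615)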

[2] = S. cerevisiae growth inhibition in restrictive medium, OD615, pilot screen, restrictive growth control, yeast lifespan reduction project (AID 706;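 active = growth inhibition above a set limit, 3 SD over mean compound inhibition, in both replicates, cut at about 43% in these data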;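 also: modified DeaD lifespan yeast strain shifted to restrictive glucose medium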); settings: OD615, 48 h, at 10 µM, hits give high values
Procedure, shortened: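 System: Engineered S. cerevisiae DeaD strain | Detection: OD615 | Buffer or medium: CSMM-D glucose medium | Doses: 10 µM compound, 0.25% DMSO | Timing: 4 h pre-growth plus 48 h compound exposure, 30 °C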

[3] = doxorubicin toxicity protection in MRP-1 cells – H69AR cells, CellTiter-Glo, duplicate, MRP-1 activator project, pilot screen (AID 807); settings: H69AR viability with doxorubicin, CellTiter-Glo luminescence; at 10 µM; hits give high values;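 also: compound pretreatment 18-22 h then 72 h combined with doxorubicin; 0% = doxorubicin alone and 100% = vehicle without doxorubicin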
[4] = viability of HCT116 without oncogenic beta-catenin – human colon tumor cells, pilot screen (AID 823;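 active = cell viability at or below a set limit in both duplicate runs, the limit being the all-compound median minus 4 SD, cut at about 23% in these data, passing the limit was not always enough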;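 also: 0% = wells killed by 20 µM Hyamine and 100% = untreated DMSO cell wells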); settings: HCT116 beta-catenin knockout viability, CellTiter-Glo, 60 h; at 10 µM; hits give low values
[5] = viability of PTEN-null HCT116 cells – cell-based, HCT116 clonal line, CellTiter-Glo, pilot screen (AID 824;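 active = viability at or below 27.92% in each of two runs, the all-compound median minus 4 SD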;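 also: 0% = 20 µM Hyamine control and 100% = vehicle cell control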); settings: HCT116 PTEN-deleted viability, 60 h, at 10 µM, hits give low values
[6] = RAM pathway blockade in budding yeast – dse1pr::URA3 reporter, 5-FOA selection, pilot screen (AID 869;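 active = inhibition over a set limit, the all-compound mean plus 3 SD, in both replicate runs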;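 also: 0% = DMSO wells with no growth and 100% = 10 µM 1-NA-PP1 with full growth; RAM network block rescues cells from 5-FOA so hits raise OD615 growth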); settings: S. cerevisiae dse1pr::URA3 5-FOA growth, OD615, 2 d; at 10 µM; hits give high values; strain carries analog-sensitive mutant Cbk1 kinase
[7] = RAM signaling pathway blockade in yeast – S. cerevisiae, Pdr1DBD-CYC8 efflux-inhibited sensitized strain, primary screen (AID 1298;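 active = RAM network inhibition above 8.4% in each of two replicates, 3 SD over the compound average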;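 also: 0% = DMSO untreated cells without growth and 100% = 10 µM 1-NA-PP1 full growth; higher means more yeast growth rescued from 5-FOA killing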); settings: S. cerevisiae cbk1-as DSE1-URA3 strain, 5-FOA growth OD615, 2 d; at 50 µM; hits give high values

O=C(Cn1cnc2c(nnn2-c2ccccc2)c1=O)NCC1CCCO1 (stereo unspecified)
inactive: growth inhibition [1] -6.44% | growth inhibition [2] 8.14% | viability increase [3] -2.94% | viability [4] 100% | viability [5] 94.3% | inhibition [6] 1.41% | RAM network inhibition [7] 1.65%

COCCn1c(SCC(=O)Nc2cc(Cl)ccc2OC)nc2c(c1=O)SC(C)C2 (stereo unspecified)
inactive: growth inhibition [1] 1.23% | growth inhibition [2] 0.95% | viability increase [3] -6.28% | viability [4] 83.3% | viability [5] 78% | inhibition [6] 2.55% | RAM network inhibition [7] -0.36%

Cc1nn(C)c(C)c1S(=O)(=O)N(CC(=O)NCc1cccs1)c1ccc(C(C)C)cc1
inactive: growth inhibition [1] -16.9% | growth inhibition [2] -13.5% | viability increase [3] -3.06% | viability [4] 99% | viability [5] 87.5% | inhibition [6] 2.2% | RAM network inhibition [7] 8.44%

CCN(C(=O)COC(=O)C(Cc1ccccc1)N1C(=O)c2ccccc2C1=O)C1CCS(=O)(=O)C1 (stereo unspecified)
inactive: growth inhibition [1] -4.4% | growth inhibition [2] -18.5% | viability increase [3] 0.46% | viability [4] 97.4% | viability [5] 99.5% | inhibition [6] 0.495% | RAM network inhibition [7] 2.8%

COC(=O)c1cccc(NC(=O)C(C)N2C(=O)c3ccccc3C2=O)c1 (stereo unspecified)
inactive: growth inhibition [1] -16.2% | growth inhibition [2] 10.2% | viability increase [3] -1.25% | viability [4] 93.4% | viability [5] 106% | inhibition [6] 1.77% | RAM network inhibition [7] 2.77%

CCOC(=O)Cn1c(CN2CCc3ccccc3C2)nc2c1c(=O)n(C)c(=O)n2C
inactive: growth inhibition [1] -7.72% | growth inhibition [2] 1.89% | viability increase [3] -0.76% | viability [4] 84.5% | viability [5] 86.1% | inhibition [6] -0.39% | RAM network inhibition [7] 4.64%

CCC(=O)N=c1sc2c(OC)ccc(OC)c2n1C
inactive: growth inhibition [1] -7.02% | growth inhibition [2] -7.99% | viability increase [3] -4.85% | viability [4] 92.4% | viability [5] 91.2% | inhibition [6] 1.68% | RAM network inhibition [7] 2.04%

COc1cccc(-c2nc(CS(=O)(=O)CC(=O)N3CCN(C4CCCCC4)CC3)c(C)o2)c1
inactive: growth inhibition [1] 1.34% | growth inhibition [2] -1.93% | viability increase [3] -2.59% | viability [4] 86.4% | viability [5] 100% | inhibition [6] 0.41% | RAM network inhibition [7] 3.35%

COC(=O)CSc1nc2ccccc2nc1SCC(=O)OC
inactive: growth inhibition [1] -11.7% | growth inhibition [2] -9.89% | viability increase [3] -2% | viability [4] 93.4% | viability [5] 92% | inhibition [6] 2.12% | RAM network inhibition [7] 7.83%

N#Cc1cnn(CC2CCCCC2)c1N
inactive: growth inhibition [1] -15.6% | growth inhibition [2] -8.75% | viability increase [3] -0.89% | viability [4] 89.4% | viability [5] 93.2% | inhibition [6] 1.57% | RAM network inhibition [7] 3.68%

COc1ccc(C2NC(=O)c3n[nH]c(C)c32)c(OC)c1 (stereo unspecified)
inactive: growth inhibition [1] -1.65% | growth inhibition [2] 7.6% | viability increase [3] -0.95% | viability [4] 102% | viability [5] 103% | inhibition [6] 2.85% | RAM network inhibition [7] 3.42%

CCOC(=O)c1oc2cc(O)ccc2c(=O)c1-c1ccccc1OC
inactive: growth inhibition [1] -11.6% | growth inhibition [2] -0.685% | viability increase [3] -1.98% | viability [4] 98.4% | viability [5] 92% | inhibition [6] -0.595% | RAM network inhibition [7] 5.56%

Cc1cccc(NC(=O)C2CCCN(S(=O)(=O)c3cccc4cccnc34)C2)c1 (stereo unspecified)
inactive: growth inhibition [1] -13.1% | growth inhibition [2] -9.72% | viability increase [3] -1.92% | viability [4] 87.2% | viability [5] 74.6% | inhibition [6] 2.15% | RAM network inhibition [7] 3.91%

CCOC(=O)C1CCN(C(=O)c2cc3c(-c4ccc(OC)c(OC)c4)nn(C)c3s2)CC1
inactive: growth inhibition [1] -7.02% | growth inhibition [2] -7.66% | viability increase [3] -2.04% | viability [4] 107% | viability [5] 98.9% | inhibition [6] 0.595% | RAM network inhibition [7] 5.7%

COc1ccccc1C1C(C(N)=O)=C(C)Nc2nc(-c3ccc(Cl)cc3)nn21 (stereo unspecified)
inactive: growth inhibition [1] -5.66% | growth inhibition [2] 0.335% | viability increase [3] -1.26% | viability [4] 95% | viability [5] 92.4% | inhibition [6] -0.455% | RAM network inhibition [7] -1.72%

Cc1ccc(C2CC(c3ccccc3)n3ncnc3N2)cc1 (stereo unspecified)
inactive: growth inhibition [1] 1.32% | growth inhibition [2] 6.08% | viability increase [3] 1.68% | viability [4] 99.9% | viability [5] 98.8% | inhibition [6] 0.06% | RAM network inhibition [7] 1.8%

CCCCN(CC)CCNc1c(NC2CCN(C(=O)OCC)CC2)c(=O)c1=O
inactive: growth inhibition [1] 2.35% | growth inhibition [2] 5.98% | viability increase [3] -0.12% | viability [4] 100% | viability [5] 95% | inhibition [6] 0.09% | RAM network inhibition [7] 3.37%

CCOC(=O)c1c(N=CN(C)C)c(C#N)n2c1CCC2
inactive: growth inhibition [1] -15.1% | growth inhibition [2] -6.7% | viability increase [3] -1.41% | viability [4] 101% | viability [5] 93.2% | inhibition [6] 1.11% | RAM network inhibition [7] 5.49%

C=CCNc1oc(COc2ccc(C)cc2)nc1C#N
inactive: growth inhibition [1] -7.16% | growth inhibition [2] 1.92% | viability increase [3] 4.36% | viability [4] 99.1% | viability [5] 97.3% | inhibition [6] 1.18% | RAM network inhibition [7] -0.52%

COc1ccccc1Nc1nc(N)nc(CN2CCOCC2)n1
inactive: growth inhibition [1] -12.9% | growth inhibition [2] -6.13% | viability increase [3] -0.98% | viability [4] 108% | viability [5] 101% | inhibition [6] 0.845% | RAM network inhibition [7] 3.74%

Cc1[nH]c2ccccc2c1SCCN
inactive: growth inhibition [1] -9.76% | growth inhibition [2] -12.4% | viability increase [3] -5.96% | viability [4] 73.9% | viability [5] 62.9% | inhibition [6] 2.34% | RAM network inhibition [7] 1.7%

COC(=O)c1ccccc1N(Cc1ccccc1)S(C)(=O)=O
inactive: growth inhibition [1] -3.77% | growth inhibition [2] -8.56% | viability increase [3] -4.02% | viability [4] 90.6% | viability [5] 105% | inhibition [6] -0.425% | RAM network inhibition [7] 1.83%

CCN=C1SC(CC(=O)NC(N)=O)C(=O)N1CC (stereo unspecified)
inactive: growth inhibition [1] -12.5% | growth inhibition [2] -17.8% | viability increase [3] 0.51% | viability [4] 101% | viability [5] 101% | inhibition [6] 1.3% | RAM network inhibition [7] 1.66%

— PubChem BioAssay
